# According to ChEMBL document CHEMBL1955758, “Synthesis and in vitro antiplasmodial activities of fluoroquinolone analogs” (Eur J Med Chem, 2012):
# Assays:
# Plasmodium falciparum = assay: Antimalarial activity against chloroquine-sensitive Plasmodium falciparum 3D7; type: functional, organism-based
# Method in brief: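 Chloroquine-sensitive P. falciparum 3D7 grown in vitro with ciprofloxacin as the reference standard; IC50 reported as mass concentration ± SE.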
# HEK293 [1] = assay: Cytotoxicity against human HEK293 cells 1 to 100 uM after 24 to 72 hrs by MTT assay; type: cell-based
# Method in brief: (§1)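 HEK-293 monolayers were kept in DMEM at 37 °C under 5% CO2 and seeded at about 4000 cells/well for 24 h. Medium was then replaced with fresh medium holding compound at 1, 10, 20, 30, 50 and 100 concentration units, and cells were incubated 24, 48 and 72 h. Viability was read by MTT and IC50 calculated.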
# HEK293 [2] = assay: Cytotoxicity against human HEK293 cells after 24 to 72 hrs by MTT assay; type: cell-based; method in brief: as §1
SMILES,IC50 (Plasmodium falciparum),Activity (HEK293 [1]),IC50 (HEK293 [2])
CCOC(=O)c1c[nH]c2cc(Cl)c(F)cc2c1=O,5.81 µg/mL,,
CCCn1cc(Cn2cc(C(=O)OCC)c(=O)c3cc(F)c(Cl)cc32)nn1,5.4 µg/mL,,
CCOC(=O)c1cn(Cc2cn(CC(=O)OC)nn2)c2cc(Cl)c(F)cc2c1=O,5.26 µg/mL,,
CCOC(=O)c1cn(C(C)C)c2cc(Cl)c(F)cc2c1=O,6.97 µg/mL,,
O=C(O)c1c[nH]c2cc(Cl)c(F)cc2c1=O,4.32 µg/mL,Non-toxic,
CCOC(=O)c1cn(Cc2cn(Cc3ccccc3)nn2)c2cc(Cl)c(F)cc2c1=O,12.2 µg/mL,,
CCOC(=O)c1cn(Cc2cn(-c3ccc(Cl)cc3)nn2)c2cc(Cl)c(F)cc2c1=O,13 µg/mL,,
CCOC(=O)c1cn(Cc2cn(-c3cccc(Cl)c3)nn2)c2cc(Cl)c(F)cc2c1=O,2.73 µg/mL,,
CCOC(=O)c1cn(Cc2ccccc2)c2cc(Cl)c(F)cc2c1=O,6.83 µg/mL,,
CCOC(=O)c1cn(Cc2c[nH]nn2)c2cc(Cl)c(F)cc2c1=O,1.33 µg/mL,Toxic,
CCOC(=O)c1cn(Cc2cn(-c3ccc(F)cc3)nn2)c2cc(Cl)c(F)cc2c1=O,4.3 µg/mL,,63.8 µM
CCOC(=O)c1cn(Cc2cn(-c3ccc(F)c(Cl)c3)nn2)c2cc(Cl)c(F)cc2c1=O,3.4 µg/mL,,41.9 µM
CCOC(=O)c1cn(Cc2cn(-c3ccnc4cc(Cl)ccc34)nn2)c2cc(Cl)c(F)cc2c1=O,4.06 µg/mL,Non-toxic,
O=C(O)c1cn(C2CC2)c2cc(N3CCNCC3)c(F)cc2c1=O [CIPROFLOXACIN],8.82 µg/mL,,

# Second part, led by results:
IC50 (Plasmodium falciparum),SMILES,Activity (HEK293 [1]),IC50 (HEK293 [2])
14.3 µg/mL,CCOC(=O)c1cn(Cc2cn(CCO)nn2)c2cc(Cl)c(F)cc2c1=O,,
6.96 µg/mL,CCCCn1cc(C(=O)OCC)c(=O)c2cc(F)c(Cl)cc21,,
3.46 µg/mL,C#CCn1cc(C(=O)OCC)c(=O)c2cc(F)c(Cl)cc21,,
11.8 µg/mL,CCOC(=O)c1cn(C)c2cc(Cl)c(F)cc2c1=O,,
15.2 µg/mL,CCOC(=O)c1cn(CC)c2cc(Cl)c(F)cc2c1=O,,
4.86 µg/mL,CCCn1cc(C(=O)OCC)c(=O)c2cc(F)c(Cl)cc21,,
4.26 µg/mL,CCOC(=O)c1cn(CCO)c2cc(Cl)c(F)cc2c1=O,,
2.56 µg/mL,CCOC(=O)c1cn(CC#N)c2cc(Cl)c(F)cc2c1=O,,
